Data: PMC10676332 (Drugs in R&D, 2023)
Read-outs that look alike come from different tables or passages of the source.

Experiments:
[1] = cited from earlier work
[2] = oral administration with food vs fasted; cited from earlier work
[3] = system: Caco-2; assay: Caco-2 permeability assay; assay type: in vitro ADME; details: Caco-2, concentrations 2.00 to 50.0 µM
[4] = system: HCC78 cells; details: cited from earlier work
[5] = system: ALK-positive NSCLC; details: cited from earlier work; for Objective response rate (ORR): phase I; for IRC-assessed ORR: phase II
[6] = In vitro solubility; assay type: physicochemical
[7] = Metabolism in human liver microsomes; assay type: in vitro ADME
[8] = target: wild-type and mutant ROS1; details: preclinical data; cited from earlier work
[9] = system: BaF3 cells expressing ROS1 fusion wild-type and resistance mutants; details: cited from earlier work
[10] = Safety assessment; assay type: in vivo, human
Outline: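 Randomized crossover in healthy adults (fasted-fed or fed-fasted, 14-day washout). A TEAE counted any AE absent before dosing, or pre-existing and worsening in intensity or frequency after dosing. AEs graded; serious AEs and discontinuations recorded. Analysis set: every subject receiving at least one dose.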

[11] = assay type: in vivo, human; details: 160 mg single oral dose
Outline: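 Healthy adults randomized 1:1 to fasted-fed or fed-fasted sequence, 14-day washout; ≥10-h overnight fast pre-dose, no drinking 1 h before to 2 h after, fasting 4 h post-dose. Plasma sampled pre-dose to 168 h, spun 1700g, 2–8 °C, 10 min, kept −70 °C; validated LC-MS/MS; non-compartmental parameters. Ln-transformed Cmax/AUC in linear mixed model; fed/fasted GMR with 90% CI, limits 0.80–1.25.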

[12] = single 160 mg dose, fasted, cited from earlier work
[13] = system: ROS1 wild-type and G2032R mutant xenograft models; details: cited from earlier work
[14] = target: ALK; details: preclinical data; cited from earlier work
[15] = oral 20–210 mg/day, ALK-positive NSCLC patients
[16] = 160 mg single dose, fed (high-fat meal)

C[C@@H](Oc1cc(-c2cnn(C3CCNCC3)c2)cnc1N)c1c(Cl)ccc(F)c1Cl [crizotinib]
BCS class ([1]; approved ALK and ROS1 TKIs): BCS class IV

Cc1cc(Nc2ncc(Cl)c(Nc3ccccc3S(=O)(=O)C(C)C)n2)c(OC(C)C)cc1C1CCNCC1 [ceritinib]
BCS class ([1]; approved ALK and ROS1 TKIs): BCS class IV
Effect of food on drug exposure / PK [2]: improved exposure
Effect of food on safety [2]: improved exposure and safety with food

COc1cc(N2CCC(N3CCN(C)CC3)CC2)ccc1Nc1ncc(Cl)c(Nc2ccccc2P(C)(C)=O)n1 [brigatinib]
BCS class ([1]; approved ALK and ROS1 TKIs): BCS class I

CCc1cc2c(cc1N1CCC(N3CCOCC3)CC1)C(C)(C)c1[nH]c3cc(C#N)ccc3c1C2=O [alectinib]
BCS class ([1]; approved ALK and ROS1 TKIs): BCS class IV

C[C@H]1Oc2cc(cnc2N)-c2c(nn(C)c2C#N)CN(C)C(=O)c2ccc(F)cc21 [lorlatinib]
BCS class ([1]; approved ALK and ROS1 TKIs): BCS class IV

Cc1cc(Nc2ncc(Cl)c(Nc3ccccc3S(=O)(=O)C(C)C)n2)c2c(c1C1CCN(C)CC1)C[C@@H](C)O2 [SAF-189s]
Drug efflux [3]: evidence of drug efflux
Permeability [3]: low permeability
Inhibition of cell proliferation [4]: potent inhibition
Anti-tumor efficacy [5, 15]: promising anti-tumor efficacy
Intracranial activity [5, 15]: had intracranial activity
Tolerability ([5]; oral 20–210 mg/day, fasted state, ALK-positive NSCLC patients): well tolerated
Objective response rate (ORR) ([5]; ALK inhibitor-naive subgroup (8/11)): 72.7%
Objective response rate (ORR) ([5]; all patients (28/45), oral 20–210 mg/day, fasted): 62.2%
Objective response rate (ORR) ([5]; brain metastases subgroup (17/27)): 63.0%
IRC-assessed ORR ([5]; ALK inhibitor-naive patients (95/104)): 91.3%
IRC-assessed ORR ([5]; all patients (116/150)): 77.3%
IRC-assessed ORR ([5]; brain metastases subgroup (50/71)): 70.4%
IRC-assessed ORR ([5]; crizotinib-pretreated group (17/26)): 65.4%
Tolerability of single doses ([5]; single doses of 160 mg, most AEs Grade 1 or 2): generally well tolerated
Solubility ([6]; 0.1 mol/L hydrochloric acid, in vitro): slightly soluble
Solubility ([6]; pH 6.8, in vitro): poor solubility
Main metabolizing enzyme [7]: mainly metabolized by cytochrome P450 3A4 (CYP3A4)
IC50 against wild-type and mutant ROS1 kinase activity [8]: sub-nanomolar to nanomolar
Inhibition of cell proliferation [9]: potent inhibition
Incidence of TEAEs ([10]; 160 mg single dose, fasted): 54.2%
Incidence of gastrointestinal disorders ([10]; 160 mg single dose, fasted): 41.7%
Incidence of headache ([10]; 160 mg single dose, fasted): 12.5%
Serious AEs ([10]; 160 mg single dose, fasted and fed): no serious AEs were reported
Incidence of TEAEs [10, 16]: 29.2%
Incidence of gastrointestinal disorders [10, 16]: 4.2%
Incidence of headache [10, 16]: 0.0%
Discontinuation of the study due to an AE ([10]; 160 mg single dose, Grade 1 vomiting): Only one volunteer
Tolerability ([10]; single doses of 160 mg, healthy volunteers): generally well tolerated
BCS class ([1]; low solubility and low gastrointestinal permeability): class IV
Effect of high-fat meal on the PK profile ([11]; fed vs fasted): minimal effect
Geometric mean ratio: fed/fasted, AUC0-t ([11]; n = 23): 105.1%
Geometric mean ratio: fed/fasted, AUC0-∞ ([11]; n = 23): 105.5%
Geometric mean ratio: fed/fasted, Cmax ([11]; n = 23): 109.1%
AUC0-∞, geometric mean (CV%) ([12]; nine patients): 1970 (30.0) ng·h/mL
Cmax, geometric mean (CV%) ([12]; nine patients): 41.9 (27.0) ng/mL
t½, geometric mean (CV%) ([12]; nine patients): 39.3 (25.6) h
Median tmax ([12]; patients): 3.0 h
Growth of xenograft models [13]: inhibited growth
IC50 against ALK kinase activity [14]: sub-nanomolar to nanomolar

CN1CCN(c2ccc(C(=O)Nc3n[nH]c4ccc(Cc5cc(F)cc(F)c5)cc34)c(NC3CCOCC3)c2)CC1 [entrectinib]
BCS class ([1]; approved ALK and ROS1 TKIs): BCS class II
